Measured values from ChEMBL document CHEMBL4706681, “New 2-Pyrazoline and Hydrazone Derivatives as Potent and Selective Monoamine Oxidase A Inhibitors” (J Med Chem, 2021).
The source made the active and inactive calls. The calls are words filed in the database; no cut-off is given here.

Columns and labels:
[1] = Permeability of compound in PBS/EtOH buffer (70:30) at 25 ug/ml incubated for 16 hrs by UV plate reader based PAMPA-BBB
[2] = Ex vivo inhibition of MAOA in CD1 mouse brain homogenates assessed as MAOA level at 30 mg/kg, po administered as single acute dose via gavage and measured after 1 hr by monoamine oxidase assay (reference value: 0.40 +/- 0.012 nmol/min/mg); assay type: functional
[3] = biological target: T1, Amine oxidase [flavin-containing] B (Homo sapiens, UniProt P27338); assay: Inhibition of recombinant human MAO-B expressed in baculovirus infected BTI insect cells using p-tyramine as substrate incubated for 30 mins by Amplex red reagent based fluorescence analysis; assay type: cell-based
T1 sequence (P27338 whole entry): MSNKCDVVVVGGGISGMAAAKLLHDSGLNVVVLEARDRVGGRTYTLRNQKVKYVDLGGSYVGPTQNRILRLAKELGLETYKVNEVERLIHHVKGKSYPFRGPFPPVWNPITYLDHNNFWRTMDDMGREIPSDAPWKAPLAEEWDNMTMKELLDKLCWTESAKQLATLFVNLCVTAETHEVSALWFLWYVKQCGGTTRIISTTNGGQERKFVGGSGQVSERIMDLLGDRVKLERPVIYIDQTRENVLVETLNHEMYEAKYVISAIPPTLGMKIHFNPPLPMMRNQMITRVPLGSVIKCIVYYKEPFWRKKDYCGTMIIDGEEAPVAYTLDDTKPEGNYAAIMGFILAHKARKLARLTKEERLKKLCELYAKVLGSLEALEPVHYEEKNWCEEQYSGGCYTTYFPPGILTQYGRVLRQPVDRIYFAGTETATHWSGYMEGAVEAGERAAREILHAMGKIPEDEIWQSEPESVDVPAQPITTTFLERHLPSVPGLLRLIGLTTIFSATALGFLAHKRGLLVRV

[4] = biological target: T1, Amine oxidase [flavin-containing] B; assay: Reversible inhibition of human MAO-B assessed as residual enzyme activity at 4 fold IC50 incubated for 15 mins and measured before dialysis relative to control
Method in brief: (§1)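 Dialysed (MWCO 12 000) at 4 °C for 24 h against 100 mM potassium phosphate pH 7.4, 5% sucrose, buffer changed twice. Dialysed and undialysed mixtures assayed together; residual activity from triplicates.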

[5] = Ex vivo inhibition of MAOA in CD1 mouse brain homogenates assessed as dopamine levels at 30 mg/kg, po administered as single acute dose via gavage and measured after 1 hr by ELISA kit method (reference value: 7.08 +/- 0.58 ug/g); assay type: functional
[6] = biological target: T2, Amine oxidase [flavin-containing] A (Homo sapiens, UniProt P21397); assay: Inhibition of recombinant human MAO-A expressed in baculovirus infected BTI insect cells using p-tyramine as substrate incubated for 30 mins by Amplex red reagent based fluorescence analysis
T2 sequence (P21397 whole entry): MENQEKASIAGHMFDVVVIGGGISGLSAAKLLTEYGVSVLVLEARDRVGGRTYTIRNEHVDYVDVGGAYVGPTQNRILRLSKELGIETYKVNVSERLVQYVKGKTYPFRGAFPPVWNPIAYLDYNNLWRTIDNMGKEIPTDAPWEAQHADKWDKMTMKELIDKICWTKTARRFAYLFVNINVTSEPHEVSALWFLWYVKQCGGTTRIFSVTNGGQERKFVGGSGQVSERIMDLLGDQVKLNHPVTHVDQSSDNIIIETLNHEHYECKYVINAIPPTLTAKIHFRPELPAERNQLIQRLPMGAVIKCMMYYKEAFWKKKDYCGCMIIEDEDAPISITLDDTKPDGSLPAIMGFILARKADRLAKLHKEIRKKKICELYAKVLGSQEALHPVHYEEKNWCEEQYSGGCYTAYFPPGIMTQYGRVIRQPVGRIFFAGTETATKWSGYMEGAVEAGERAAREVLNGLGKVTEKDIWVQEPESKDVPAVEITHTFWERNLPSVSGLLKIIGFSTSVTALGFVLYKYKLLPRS

Mus musculus [7] = assay: Antidepressant-like activity in CD1 mouse assessed as reduction in immobility time at 30 mg/kg, po administered via gavage as single dose measured after 1 hr by Porsolt-forced swim test; assay type: functional, organism-based
[8] = Effect on locomotor activity in CD1 mouse assessed as total distance traveled at 30 mg/kg, po administered via gavage for 7 days by open field test; assay type: ADME, organism-based; settings: in vivo, 168 h, time 7 day
Method in brief: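 Each mouse placed in the centre of a 50 × 50 × 30 cm black box and video-tracked; total distance travelled over 5 min; n = 8–10.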

[9] = biological target: T2, Amine oxidase [flavin-containing] A; assay: Reversible inhibition of human MAO-A assessed as residual enzyme activity at 4 fold IC50 incubated for 15 mins and measured 24 hrs post dialysis by dialysis method relative to control; settings: 24.25 h, time 1455 min; method in brief: as §1
[10] = biological target: T2, Amine oxidase [flavin-containing] A; assay: Reversible inhibition of human MAO-A assessed as residual enzyme activity at 4 fold IC50 incubated for 15 mins and measured before dialysis by dialysis method relative to control; method in brief: as §1
Mus musculus [11] = assay: Antidepressant-like activity in CD1 mouse assessed as reduction in immobility time at 30 mg/kg, po administered via gavage for 7 days and measured 1 h post last dose by Porsolt-forced swim test; assay type: functional, organism-based; settings: time 7.0 day
Method in brief: (§2)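 Male albino CD-1 mice (20–25 g), 12 h light/dark, food and water ad libitum. Dosed by oral gavage once daily for 7 days in 200 μL 0.5% CMC; vehicle-only controls. […] Forced swim test run 1 h after the last dose. Immobility scored every 60 s over 6 min; n = 8–12.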

[12] = Selectivity index, ratio of Ki for inhibition of recombinant human MAO-A to Ki for inhibition of recombinant human MAO-B using p-tyramine as substrate
[13] = Ex vivo inhibition of MAOA in CD1 mouse brain homogenates assessed as inhibition of 5-HT deamination by measuring 5-HIAA metabolite levels by using at 30 mg/kg, po administered as subchronic dose via gavage for 7 days and measured 1 hr post last dose by HPLC analysis (reference value: 0.18 +/- 0.01 ug/g); assay type: functional; settings: time 7 day
[14] = Ex vivo inhibition of MAOA in CD1 mouse brain homogenates assessed as 5-HT levels at 30 mg/kg, po administered as subchronic dose via gavage for 7 days and measured 1 hr post last dose by ELISA kit method (reference value: 0.78 +/- 0.01 ug/g); assay type: functional; settings: time 7 day
[15] = Cytotoxicity against human HepG2 cells assessed as cell viability at 7.5 uM incubated for 2 hrs by MTT assay relative to control; assay type: cell-based; settings: read-out: Activity
Method in brief: (§3)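 HepG2 human hepatoma cells; viability read by MTT assay, with 0.1% DMSO as vehicle control. Viability given as % of control, mean ± SEM (n = 3); p < 0.05 taken as significant.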

[16] = Cytotoxicity against human HepG2 cells assessed as cell viability at 30 uM incubated for 2 hrs by MTT assay relative to control; assay type: cell-based; settings: read-out: Activity; method in brief: as §3
[17] = Ex vivo inhibition of MAOA in CD1 mouse brain homogenates assessed as assessed as inhibition of dopamine deamination by measuring DOPAC metabolite levels at 30 mg/kg, po administered as single acute dose via gavage and measured after 1 hr by HPLC analysis (reference value: 1.22 +/- 0.2 ug/g); assay type: functional
[18] = Ex vivo inhibition of MAOA in CD1 mouse brain homogenates assessed as MAOA level at 30 mg/kg, po administered as subchronic dose via gavage for 7 days and measured 1 hr post last dose by monoamine oxidase assay (reference value: 0.40 +/- 0.005 nmol/min/mg); assay type: functional; settings: time 7 day
[19] = Ex vivo inhibition of MAOA in CD1 mouse brain homogenates assessed as 5-HT levels at 30 mg/kg, po administered as single acute dose via gavage and measured after 1 hr by ELISA kit method (reference value: 0.80 +/- 0.006 ug/g); assay type: functional
[20] = Cytotoxicity against human HepG2 cells assessed as cell viability at 15 uM incubated for 2 hrs by MTT assay relative to control; assay type: cell-based; settings: read-out: Activity; method in brief: as §3
[21] = Ex vivo inhibition of MAOA in CD1 mouse brain homogenates assessed as assessed as inhibition of 5-HT deamination by measuring 5-HIAA metabolite levels at 30 mg/kg, po administered as single acute dose via gavage and measured after 1 hr by HPLC analysis (reference value: 0.28 +/- 0.011 ug/g); assay type: functional
[22] = biological target: T1, Amine oxidase [flavin-containing] B; assay: Reversible inhibition of human MAO-B assessed as residual enzyme activity at 4 fold IC50 incubated for 15 mins and measured 24 hrs post dialysis relative to control; settings: 24.25 h, time 1455 min; method in brief: as §1
Mus musculus [23] = assay: Antidepressant-like activity in CD1 mouse assessed as maximum efficacy at 20 mg/kg, po administered as subchronic dose gavage for 7 days and measured 1 h post last dose by Porsolt-forced swim test; assay type: functional, organism-based; settings: time 7.0 day; method in brief: as §2

Compound	Papp at 16 h, 25 ug/ml [1] [×10⁻⁶ cm/s]	Activity [2] [nmol/min/mg]	Ki [3] [µM]	Activity [4] [%]	Activity [5] [µg/g]	Ki [6] [nM]	Activity (Mus musculus [7])	Activity [8]	Activity [9] [%]	Activity [10] [%]	Activity (Mus musculus [11])	Ratio Ki [12]	Activity [13] [µg/g]	Activity [14] [µg/g]	viability at 2 h, 7.5 µM [15] [%]	viability at 2 h, 30 µM [16] [%]	Activity [17] [µg/g]	Activity [18] [nmol/min/mg]	viability at 2 h, 15 µM [20] [%]	Activity [22] [%]	other results
COc1ccc(C2=NN(C(=O)Cn3c(=O)oc4ccccc43)C(c3ccccc3Cl)C2)cc1 (stereo unspecified)	11	0.25	1.25	78.2	7.1	1	Active	Non-Toxic	90.16	18.11	Active	8 10^-4No_unit	0.31	1.19	91.2	85	1.24	0.24	90	91.5	Activity [19]: 0.98 µg/g; Activity [21]: 0.35 µg/g
COc1ccc(C2CC(c3ccccc3)=NN2C(=O)Cn2c(=O)oc3ccccc32)cc1OC (stereo unspecified)	9.44	0.28	20	78.9	7.08	9	inactive	Non-Toxic	94	23.11	Active	4.55 10^-5No_unit	0.24	1.04	90.4	85.3	1.23	0.27	88.2	94.8	Activity [19]: 0.91 µg/g; Activity [21]: 0.32 µg/g
COc1ccccc1/C=C/C(=N\NC(=O)Cn1c(=O)oc2ccc(Cl)cc21)c1ccccc1	14.6	–	2.75	77.29	–	1	–	–	92.24	19.55	–	7.27 10^-5No_unit	–	–	91.3	87.7	–	–	89	97	–
COc1cccc(C2CC(c3ccccc3)=NN2C(=O)Cn2c(=O)oc3ccccc32)c1 (stereo unspecified)	8.9	0.31	8.25	85	7.08	8	inactive	Non-Toxic	91.74	24.55	Active	0.00097	0.24	1.01	96.2	77.3	1.23	0.29	88.3	92.25	Activity [19]: 0.88 µg/g; Activity [21]: 0.32 µg/g
COc1ccc(C(/C=C/c2cccc(OC)c2OC)=N/NC(=O)Cn2c(=O)oc3ccc(Cl)cc32)cc1	–	–	1850	82.37	–	10	Active	Non-Toxic	93.57	20.16	Active	–	–	–	118	88.5	–	–	99.1	95.21	Activity (Mus musculus [23]): inactive
COc1ccccc1C(/C=C/c1ccccc1Cl)=N/NC(=O)Cn1c(=O)oc2ccc(Cl)cc21	14	–	9.27	77.22	–	1	–	–	93.26	21.91	–	1.08 10^-4No_unit	–	–	92.1	87.4	–	–	90.6	93.41	–
